Source: ChEMBL document CHEMBL1138267, “Identification of phosphinate dipeptide analog inhibitors directed against the Plasmodium falciparum M17 leucine aminopeptidase as lead antimalarial compounds” (J Med Chem, 2007)
pIC50, pKi: −log10 of the molar value.

Key:
[1] = Inhibition of Plasmodium falciparum recombinant M17 LAP
How it was run: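 His-tagged PfLAP expressed in baculovirus-infected Sf9 cells and Ni-agarose purified. The enzyme was Co2+-activated (1 mM CoCl2, 50 mM Tris-HCl pH 8.0, 20 min) and H-Leu-NHMec hydrolysis was read at ex 370/em 460 nm, 37 °C. Ki came from Dixon plots of initial rates (26 nM enzyme, 2.5–100 µM substrate, 2.44–78.13 nM inhibitor). For time-dependent binding, Ki* came from steady-state progress curves (2 µM substrate, 19.53–312.5 nM).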

Plasmodium falciparum [2] = assay: Antimalarial activity after 48 hrs against Plasmodium falciparum D10 by [3H]hypoxanthine uptake; type: functional, organism-based
Plasmodium falciparum [3] = assay: Antimalarial activity after 48 hrs against multidrug-resistant Plasmodium falciparum Dd2 by [3H]hypoxanthine uptake; type: functional, organism-based
Plasmodium falciparum [4] = assay: Antimalarial activity after 48 hrs against drug-sensitive Plasmodium falciparum 3D7 by [3H]hypoxanthine uptake; type: functional, organism-based
Mus musculus [5] = assay: Toxicity in Plasmodium chabaudi chabaudi infected C57BL/6J mice (Mus musculus) at 2 mg, intraperitoneally twice daily after 7 days; type: organism-based; settings: in vivo, ip, 168 h
Mus musculus [6] = assay: Toxicity in Plasmodium chabaudi chabaudi infected C57BL/6J mice (Mus musculus) at 0.1 mg, intraperitoneally twice daily after 4 days; type: organism-based; settings: in vivo, ip, 96 h
Plasmodium chabaudi [7] = assay: Antimalarial activity against Plasmodium chabaudi chabaudi in C57BL/6J mice (Mus musculus) assessed as parasitemia on day 11 at 2 mg, intraperitoneally twice daily for 7 days; type: functional
Plasmodium chabaudi [8] = assay: Antimalarial activity against Plasmodium chabaudi chabaudi in C57BL/6J mice (Mus musculus) assessed as reduction of parasitemia on day 11 at 2 mg, intraperitoneally twice daily for 7 days relative to control; type: functional; design: scale not given: the % may be the effect or the level left
Plasmodium chabaudi [9] = assay: Antimalarial activity against Plasmodium chabaudi chabaudi in C57BL/6J mice (Mus musculus) assessed as parasitemia on day 8 at 2 mg, intraperitoneally twice daily for 7 days; type: functional
Plasmodium chabaudi [10] = assay: Antimalarial activity against Plasmodium chabaudi chabaudi in C57BL/6J mice (Mus musculus) assessed as parasitemia on day 14 at 0.1 mg, intraperitoneally for 4 days; type: functional

Structure (SMILES): CC(C)C[C@H](CP(=O)(O)[C@H](N)CC(C)C)C(=O)O
- pKi [1]: 7.01
- pIC50 (Plasmodium falciparum [2]): < 4.00
- pIC50 (Plasmodium falciparum [3]): < 4.00
- pIC50 (Plasmodium falciparum [4]): < 4.00

Structure (SMILES): N[C@H](CCc1ccccc1)P(=O)(O)C[C@@H](Cc1ccccc1)C(=O)O
- pKi [1]: 7.88
- Activity (Mus musculus [5]): Non-toxic
- Activity (Mus musculus [6]): Non-toxic
- pIC50 (Plasmodium falciparum [2]): 4.34
- Activity (Plasmodium chabaudi [7]): 3.6%
- pIC50 (Plasmodium falciparum [3]): 4.70
- pIC50 (Plasmodium falciparum [4]): 4.62
- Activity (Plasmodium chabaudi [8]): 92%

Structure (SMILES): N[C@H](CCc1ccccc1)P(=O)(O)C[C@@H](Cc1ccc(O)cc1)C(=O)O
- pKi [1]: 7.98
- pIC50 (Plasmodium falciparum [2]): 4.33
- pIC50 (Plasmodium falciparum [3]): 4.89
- pIC50 (Plasmodium falciparum [4]): 4.72

Structure (SMILES): N[C@H](CCc1ccccc1)P(=O)(O)CCC(=O)O
- pKi [1]: 6.28
- pIC50 (Plasmodium falciparum [2]): < 4.00
- pIC50 (Plasmodium falciparum [3]): < 4.00
- pIC50 (Plasmodium falciparum [4]): < 4.00

Structure (SMILES): CC(C)C[C@H](NC(=O)[C@@H](O)[C@H](N)Cc1ccccc1)C(=O)O.Cl [BESTATIN HYDROCHLORIDE]
- Activity (Plasmodium chabaudi [9]): 29.7%
- pKi [1]: 7.60
- Activity (Mus musculus [5]): Non-toxic
- Activity (Mus musculus [6]): Non-toxic
- pIC50 (Plasmodium falciparum [2]): 4.96
- pIC50 (Plasmodium falciparum [3]): 4.92
- pIC50 (Plasmodium falciparum [4]): 5.10

Structure (SMILES): CCN(CC)CCCC(C)Nc1ccnc2cc(Cl)ccc12 (stereo not given) [CHLOROQUINE]
- Activity (Plasmodium chabaudi [10]): 6.9%
- Activity (Mus musculus [5]): Non-toxic
- Activity (Mus musculus [6]): Non-toxic
